From ChEMBL document CHEMBL5230165, “Synthesis of bis-furyl-pyrrolo[3,4-b]pyridin-5-ones via Ugi-Zhu reaction and in vitro activity assays against human SARS-CoV-2 and in silico studies on its main proteins” (RSC Med Chem, 2023)
Activity calls are given as the source filed them. No cut-off for these calls is given here.

How the values were obtained:
[1] = test system: Vero C1008; assay: Cytotoxicity against African green monkey Vero E6 cells assessed as reduction in cell viability at 100 uM incubated for 48 hrs by crystal violet staining assay; assay type: toxicity, cell-based; settings: chlorocebus sabaeus, vero c1008, 48 h
Method in brief: (§1)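 Vero E6 cells were seeded at 25 000 per well 24 h ahead in DMEM with 8% FBS at 37 °C and 5% CO2. Compounds were tested at 0.001–100 μM for 48 h, with a 0.5% DMSO vehicle control. Cells were fixed in formaldehyde and stained with crystal violet, the dye was released with 10% acetic acid, and A590 was read. Viability is relative to untreated medium. IC50 came from polynomial regression.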

[2] = Cytotoxicity against African green monkey Vero E6 cells assessed as cell viability upto 10 uM incubated for 48 hrs by crystal violet staining assay relative to control; assay type: toxicity, cell-based, Vero C1008; settings: chlorocebus sabaeus, read-out: Activity; method in brief: as §1
[3] = test system: SARS-CoV-2; assay: Antiviral activity against SARS-CoV-2 infected in African green monkey Vero E6 cells assessed as inhibition of viral infection at 10 uM incubated for 1 hrs followed by compound washout and measured after 24 hrs by crystal violet staining based plaque assay relative to control; assay type: functional; settings: Severe acute respiratory syndrome coronavirus 2, Vero C1008
[4] = Cytotoxicity against African green monkey Vero E6 cells assessed as cell viability incubated for 48 hrs by crystal violet staining assay; assay type: toxicity, cell-based, Vero C1008; settings: African green monkey (Chlorocebus sabaeus)
[5] = test system: SARS-CoV-2; assay: Antiviral activity against SARS-CoV-2 infected in African green monkey Vero E6 cells assessed as inhibition of viral infection at 10 uM pre-infected with cells for 1 hrs followed by compound addition and measured after 24 hrs by crystal violet staining based plaque reduction assay; assay type: functional; settings: for Activity: Severe acute respiratory syndrome coronavirus 2

With `O=C1c2cc(N3CCOCC3)c(Cc3ccccc3)nc2C(c2ccco2)N1Cc1ccco1` (stereo unspecified) as the molecule, how does the Activity [1] read?
Its Activity is “Toxic”.

And the viability at 48 h, up to 10 µM [2]?
Its viability at 48 h, up to 10 µM is no less than 100%.

And the inhibition at 10 µM [3]?
The inhibition at 10 µM was 19.4%.

What about the IC50 at 48 h [4] of the same molecule?
The IC50 at 48 h was 276 µM.

And the Activity [5]?
Its Activity is “inactive”.

With `O=C1c2cc(N3CCOCC3)c(Cc3ccccc3)nc2C(c2ccoc2)N1Cc1ccco1` (stereo unspecified) as the molecule, how does the Activity [1] read?
The Activity was “Toxic”.

And the viability at 48 h, up to 10 µM [2]?
The viability at 48 h, up to 10 µM was no less than 100%.

What about the IC50 at 48 h [4] of the same molecule?
Its IC50 at 48 h is 85.1 µM.

And the inhibition at 10 µM ([5]; Severe acute respiratory syndrome coronavirus 2, Vero C1008)?
Its inhibition at 10 µM is 53%.

For `O=C1c2cc(N3CCOCC3)c(Cc3ccccc3)nc2C(C2CCCO2)N1Cc1ccco1` (stereo unspecified), which viability at 48 h, up to 10 µM [2] is on record?
Its viability at 48 h, up to 10 µM is no less than 100%.

What about the inhibition at 10 µM [3] of the same molecule?
The inhibition at 10 µM was 31.9%.

And the IC50 at 48 h [4]?
The IC50 at 48 h was 612 µM.

And the Activity [5]?
Its Activity is “Active”.

Which results are given for `O=C1c2cc(N3CCOCC3)c(Cc3ccccc3)nc2C(c2ccoc2)N1CC1CCCO1` (stereo unspecified)?
Activity [1]: Toxic; viability at 48 h, up to 10 µM [2]: ≥ 100%; inhibition at 10 µM [3]: 9.4%; IC50 at 48 h [4]: 290 µM; Activity [5]: inactive

Which Activity [1] does the source give for `O=C1c2cc(N3CCOCC3)c(Cc3ccccc3)nc2C(c2ccco2)N1CC1CCCO1` (stereo unspecified) here?
The Activity was “Toxic”.

And the viability at 48 h, up to 10 µM [2]?
Its viability at 48 h, up to 10 µM is no less than 100%.

And the IC50 at 48 h [4]?
The IC50 at 48 h was 76.9 µM.

Which results are given for `O=C1c2cc(N3CCOCC3)c(Cc3ccc(O)cc3)nc2C(c2ccco2)N1Cc1ccco1` (stereo unspecified)?
Activity [1]: Toxic; viability at 48 h, up to 10 µM [2]: ≥ 100%; inhibition at 10 µM [3]: 77%; IC50 at 48 h [4]: 153 µM; Activity [5]: inactive
